System: U2OS
Assay: Multiplex assay against U2OS
Format: toxicity, cell-based
Settings: human
In short: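 Four dyes were applied at seeding to live cells: Hoechst33342, BioTracker Green Microtubule Cytoskeleton Dye, MitoTracker Red and Annexin V Alexa Fluor 680. Imaging after compound addition used a CQ1 microscope at 37°C and 5% CO2. CellPathfinder machine-learning gating then sorted cells into Hoechst high-intensity objects or normal cells, normal cells into healthy, pyknosed or fragmented nuclei, and pyknosed cells into mitotic or apoptotic, with tubulin, mitochondrial-mass and membrane-permeability phenotypes given as per cents of healthy-nucleus cells.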

[1] = 12 h, 1 µM, compound concentration 1 uM, replicate 1
[2] = 12 h, 1 µM, compound concentration 1 uM, replicate 2
[3] = 12 h, 10 µM, compound concentration 10 uM, replicate 1
[4] = 12 h, 10 µM, compound concentration 10 uM, replicate 2
[5] = 24 h, 1 µM, compound concentration 1 uM, replicate 1
[6] = 24 h, 1 µM, compound concentration 1 uM, replicate 2
[7] = 24 h, 10 µM, compound concentration 10 uM, replicate 1
[8] = 24 h, 10 µM, compound concentration 10 uM, replicate 2
[9] = 48 h, 1 µM, compound concentration 1 uM, replicate 1
[10] = 48 h, 1 µM, compound concentration 1 uM, replicate 2
[11] = 48 h, 10 µM, compound concentration 10 uM, replicate 1
[12] = 48 h, 10 µM, compound concentration 10 uM, replicate 2

## S=C(NCCCc1c[nH]cn1)NCCCN(Cc1ccc(Cl)c(Cl)c1)c1ccc(Br)cn1
[1]
  Population Apoptotic (%): 56%
  Population Fragmented Nuclei (%): 9%
  Population Healthy Nuclei (%): 76%
  Population Hoechst High Intensity Objects (%): 9%
  Population Membrane Permeable-Phenotype (%): 7%
  Population Mitochondria Different-Phenotype (%): 31%
  Population Mitotic Cells (%): 43%
  Population Normal (%): 90%
  Population Pyknosed Nuclei (%): 13%
  Population Tubulin-Different-Phenotype (%): 32%
  Total Cell Count: 193
[2]
  Population Apoptotic (%): 0%
  Population Fragmented Nuclei (%): 17%
  Population Healthy Nuclei (%): 82%
  Population Hoechst High Intensity Objects (%): 15%
  Population Membrane Permeable-Phenotype (%): 8%
  Population Mitochondria Different-Phenotype (%): 8%
  Population Mitotic Cells (%): 0%
  Population Normal (%): 84%
  Population Pyknosed Nuclei (%): 0%
  Population Tubulin-Different-Phenotype (%): 4%
  Total Cell Count: 79
[3]
  Population Apoptotic (%): 88%
  Population Fragmented Nuclei (%): 47%
  Population Healthy Nuclei (%): 4%
  Population Hoechst High Intensity Objects (%): 15%
  Population Mitotic Cells (%): 11%
  Population Normal (%): 84%
  Population Pyknosed Nuclei (%): 48%
  Total Cell Count: 133
[4]
  Population Apoptotic (%): 93%
  Population Fragmented Nuclei (%): 25%
  Population Healthy Nuclei (%): 2%
  Population Hoechst High Intensity Objects (%): 11%
  Population Membrane Permeable-Phenotype (%): 100%
  Population Mitochondria Different-Phenotype (%): 100%
  Population Mitotic Cells (%): 6%
  Population Normal (%): 88%
  Population Pyknosed Nuclei (%): 72%
  Population Tubulin-Different-Phenotype (%): 100%
  Total Cell Count: 33
[5]
  Population Apoptotic (%): 66%
  Population Fragmented Nuclei (%): 10%
  Population Healthy Nuclei (%): 76%
  Population Hoechst High Intensity Objects (%): 6%
  Population Membrane Permeable-Phenotype (%): 6%
  Population Mitochondria Different-Phenotype (%): 10%
  Population Mitotic Cells (%): 33%
  Population Normal (%): 93%
  Population Pyknosed Nuclei (%): 12%
  Population Tubulin-Different-Phenotype (%): 14%
  Total Cell Count: 199
[6]
  Population Apoptotic (%): 0%
  Population Fragmented Nuclei (%): 19%
  Population Healthy Nuclei (%): 80%
  Population Hoechst High Intensity Objects (%): 8%
  Population Membrane Permeable-Phenotype (%): 16%
  Population Mitochondria Different-Phenotype (%): 8%
  Population Mitotic Cells (%): 0%
  Population Normal (%): 91%
  Population Pyknosed Nuclei (%): 0%
  Population Tubulin-Different-Phenotype (%): 20%
  Total Cell Count: 79
[7]
  Population Apoptotic (%): 97%
  Population Fragmented Nuclei (%): 44%
  Population Healthy Nuclei (%): 5%
  Population Hoechst High Intensity Objects (%): 21%
  Population Membrane Permeable-Phenotype (%): 100%
  Population Mitochondria Different-Phenotype (%): 100%
  Population Mitotic Cells (%): 2%
  Population Normal (%): 78%
  Population Pyknosed Nuclei (%): 49%
  Population Tubulin-Different-Phenotype (%): 100%
  Total Cell Count: 149
[8]
  Population Apoptotic (%): 100%
  Population Fragmented Nuclei (%): 12%
  Population Healthy Nuclei (%): 24%
  Population Hoechst High Intensity Objects (%): 25%
  Population Membrane Permeable-Phenotype (%): 94%
  Population Mitochondria Different-Phenotype (%): 88%
  Population Mitotic Cells (%): 0%
  Population Normal (%): 74%
  Population Pyknosed Nuclei (%): 62%
  Population Tubulin-Different-Phenotype (%): 88%
  Total Cell Count: 34
[9]
  Population Apoptotic (%): 28%
  Population Fragmented Nuclei (%): 10%
  Population Healthy Nuclei (%): 58%
  Population Hoechst High Intensity Objects (%): 8%
  Population Membrane Permeable-Phenotype (%): 6%
  Population Mitochondria Different-Phenotype (%): 11%
  Population Mitotic Cells (%): 72%
  Population Normal (%): 91%
  Population Pyknosed Nuclei (%): 30%
  Population Tubulin-Different-Phenotype (%): 10%
  Total Cell Count: 211
[10]
  Population Apoptotic (%): 22%
  Population Fragmented Nuclei (%): 21%
  Population Healthy Nuclei (%): 54%
  Population Hoechst High Intensity Objects (%): 13%
  Population Membrane Permeable-Phenotype (%): 5%
  Population Mitochondria Different-Phenotype (%): 10%
  Population Mitotic Cells (%): 77%
  Population Normal (%): 86%
  Population Pyknosed Nuclei (%): 24%
  Population Tubulin-Different-Phenotype (%): 15%
  Total Cell Count: 76
[11]
  Population Apoptotic (%): 92%
  Population Fragmented Nuclei (%): 50%
  Population Healthy Nuclei (%): 2%
  Population Hoechst High Intensity Objects (%): 22%
  Population Membrane Permeable-Phenotype (%): 50%
  Population Mitochondria Different-Phenotype (%): 100%
  Population Mitotic Cells (%): 7%
  Population Normal (%): 77%
  Population Pyknosed Nuclei (%): 46%
  Population Tubulin-Different-Phenotype (%): 100%
  Total Cell Count: 177
[12]
  Population Apoptotic (%): 100%
  Population Fragmented Nuclei (%): 31%
  Population Healthy Nuclei (%): 41%
  Population Hoechst High Intensity Objects (%): 30%
  Population Membrane Permeable-Phenotype (%): 92%
  Population Mitochondria Different-Phenotype (%): 89%
  Population Mitotic Cells (%): 0%
  Population Normal (%): 69%
  Population Pyknosed Nuclei (%): 26%
  Population Tubulin-Different-Phenotype (%): 92%
  Total Cell Count: 43

From ChEMBL document CHEMBL4689842, “EUbOPEN Chemogenomics Library wave 1” (2021)
